According to publication PMC7987787 (Nuclear medicine and biology, 2021):
Values joined by “and” are separate entries in the source; they are usually repeats but may differ in a detail not shown here. Identical values can stand only once. Like-named read-outs stand apart in the source and are kept apart here.

How the values were obtained:
PSMA = PSMA (Homo sapiens, UniProt Q04609); assay: PSMA inhibition assay; type: biochemical
Procedure, shortened: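 LNCaP cell extract as enzyme source, incubated with the inhibitor at various amounts plus 4 μM NAAG for 120 min. Glutamate released was detected with Amplex Red glutamic acid working solution over 60 min, fluorescence ex 530/em 560 nm. […] Triplicate; known PSMA inhibitor as positive control.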

[1] = test system: PC-3 PIP and PC-3 flu xenografts; settings: SCID mice
[2] = test system: PSMA+ PC-3 PIP xenografts; settings: cited from earlier work
[3] = Phase II trial, 3 months after treatment; cited from earlier work

Chain of PSMA (Q04609 whole entry): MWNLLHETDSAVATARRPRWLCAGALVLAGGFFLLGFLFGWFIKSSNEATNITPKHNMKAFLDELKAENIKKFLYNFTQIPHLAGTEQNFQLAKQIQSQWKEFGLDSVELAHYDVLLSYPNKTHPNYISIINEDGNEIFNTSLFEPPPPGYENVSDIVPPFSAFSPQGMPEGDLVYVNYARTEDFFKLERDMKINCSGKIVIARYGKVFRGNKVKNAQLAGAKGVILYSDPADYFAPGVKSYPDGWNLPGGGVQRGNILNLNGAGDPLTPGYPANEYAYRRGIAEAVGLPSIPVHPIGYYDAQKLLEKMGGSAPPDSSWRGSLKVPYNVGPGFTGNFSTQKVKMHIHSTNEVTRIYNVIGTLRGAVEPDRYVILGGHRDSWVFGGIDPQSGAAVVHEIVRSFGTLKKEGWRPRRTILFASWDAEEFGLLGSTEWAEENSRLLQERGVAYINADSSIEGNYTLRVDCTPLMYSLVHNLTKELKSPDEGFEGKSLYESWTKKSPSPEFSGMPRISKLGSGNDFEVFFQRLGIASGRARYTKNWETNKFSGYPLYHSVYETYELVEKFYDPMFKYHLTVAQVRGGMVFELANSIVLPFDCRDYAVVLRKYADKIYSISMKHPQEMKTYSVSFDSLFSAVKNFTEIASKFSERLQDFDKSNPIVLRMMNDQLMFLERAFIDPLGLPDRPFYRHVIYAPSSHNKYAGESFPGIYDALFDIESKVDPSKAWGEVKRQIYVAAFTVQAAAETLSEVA

SMILES: O=C(O)CC[C@H](NC(=O)N[C@@H](CCC(=O)NCCc1ccc(I)cc1)C(=O)O)C(=O)O [HS-549, (((S)-1-Carboxy-4-((4-iodophenethyl)amino)-4-oxobutyl)carbamoyl)-L-glutamic acid]
- IC50 (PSMA): 0.43 nM
- Ki (PSMA): 0.09 nM

SMILES: O=C(O)CC[C@H](NC(=O)N[C@@H](CCC(=O)NCCc1ccc([131I])cc1)C(=O)O)C(=O)O [[^131I]HS-549]
- Percent injected dose per gram: Blood ([1]; 1 h): 5.90 ± 1.05 % ID/g
- Percent injected dose per gram: Bone ([1]; 1 h): 0.94 ± 0.36 % ID/g
- Percent injected dose per gram: Brain ([1]; 1 h): 0.26 ± 0.08 % ID/g
- Percent injected dose per gram: Heart ([1]; 1 h): 2.30 ± 0.63 % ID/g
- Percent injected dose per gram: Kidneys ([1]; 1 h): 106 ± 18.9 % ID/g
- Percent injected dose per gram: Lg. Int. ([1]; 1 h): 0.52 ± 0.12 % ID/g
- Percent injected dose per gram: Liver ([1]; 1 h): 21.2± 4.14 % ID/g
- Percent injected dose per gram: Lungs ([1]; 1 h): 4.60 ± 1.09 % ID/g
- Percent injected dose per gram: Muscle ([1]; 1 h): 0.86 ± 0.26 % ID/g
- Percent injected dose per gram: PC-3 PIP ([1]; 1 h): 78.1 ± 19.1 % ID/g
- Percent injected dose per gram: PC-3 flu ([1]; 1 h): 2.21 ± 0.53 % ID/g
- Percent injected dose per gram: Sm. Int. ([1]; 1 h): 1.98 ± 0.30 % ID/g
- Percent injected dose per gram: Spleen ([1]; 1 h): 6.76 ± 3.42 % ID/g
- Percent injected dose per gram: Stomach ([1]; 1 h): 0.92 ± 0.20 % ID/g
- Percent injected dose per gram: Thyroid ([1]; 1 h): 1.17 ± 0.43 % ID/g
- Thyroid uptake ([1]; 1 h): 0.30 ± 0.13 %ID
- Tumor-to-blood ratio (PSMA+ PC3 PIP) ([1]; 1 h): 13.3 ± 2.7
- Tumor-to-kidney ratio (PSMA+ PC3 PIP) ([1]; 1 h): 0.74 ± 0.15
- Liver levels relative to co-administered [211At]HS-549 ([1]; 1 h and 2 h, P < 0.05): 3–6 fold
- Percent injected dose per gram: Blood ([1]; 2 h): 2.92 ± 0.32 % ID/g
- Percent injected dose per gram: Bone ([1]; 2 h): 0.65 ± 0.25 % ID/g
- Percent injected dose per gram: Brain ([1]; 2 h): 0.18 ± 0.02 % ID/g
- Percent injected dose per gram: Heart ([1]; 2 h): 1.14 ± 0.18 % ID/g
- Percent injected dose per gram: Kidneys ([1]; 2 h): 96.6 ± 39.1 % ID/g
- Percent injected dose per gram: Lg. Int. ([1]; 2 h): 1.32 ± 0.25 % ID/g
- Percent injected dose per gram: Liver ([1]; 2 h): 26.0 ± 3.09 % ID/g
- Percent injected dose per gram: Lungs ([1]; 2 h): 2.73 ± 0.66 % ID/g
- Percent injected dose per gram: Muscle ([1]; 2 h): 0.46 ± 0.12 % ID/g
- Percent injected dose per gram: PC-3 PIP ([1]; 2 h): 74.7 ± 13.1 % ID/g
- Percent injected dose per gram: PC-3 flu ([1]; 2 h): 1.51 ± 0.30 % ID/g
- Percent injected dose per gram: Sm. Int. ([1]; 2 h): 2.42 ± 0.40 % ID/g
- Percent injected dose per gram: Spleen ([1]; 2 h): 2.71 ± 0.85 % ID/g
- Percent injected dose per gram: Stomach ([1]; 2 h): 0.47 ± 0.17 % ID/g
- Percent injected dose per gram: Thyroid ([1]; 2 h): 0.69 ± 0.29 % ID/g
- Tumor-to-blood ratio (PSMA+ PC3 PIP) ([1]; 2 h): 26 ± 5.3
- Tumor-to-kidney ratio (PSMA+ PC3 PIP) ([1]; 2 h): 0.87 ± 0.30
- Percent injected dose per gram: Blood ([1]; 21 h): 1.39 ± 0.35 % ID/g
- Percent injected dose per gram: Bone ([1]; 21 h): 0.20 ± 0.05 % ID/g
- Percent injected dose per gram: Brain ([1]; 21 h): 0.08 ± 0.02 % ID/g
- Percent injected dose per gram: Heart ([1]; 21 h): 0.41 ± 0.09 % ID/g
- Percent injected dose per gram: Kidneys ([1]; 21 h): 3.13 ± 1.65 % ID/g
- Percent injected dose per gram: Lg. Int. ([1]; 21 h): 0.63 ± 0.39 % ID/g
- Percent injected dose per gram: Liver ([1]; 21 h): 1.86 ± 0.51 % ID/g
- Percent injected dose per gram: Lungs ([1]; 21 h): 0.87 ± 0.27 % ID/g
- Percent injected dose per gram: Muscle ([1]; 21 h): 0.16 ± 0.04 % ID/g
- Percent injected dose per gram: PC-3 PIP ([1]; 21 h): 22.6 ± 22.1 % ID/g
- Percent injected dose per gram: PC-3 flu ([1]; 21 h): 0.44 ± 0.18 % ID/g
- Percent injected dose per gram: Sm. Int. ([1]; 21 h): 0.37 ± 0.06 % ID/g
- Percent injected dose per gram: Spleen ([1]; 21 h): 0.29 ± 0.12 % ID/g
- Percent injected dose per gram: Stomach ([1]; 21 h): 0.14 ± 0.04 % ID/g
- Percent injected dose per gram: Thyroid ([1]; 21 h): 0.36 ± 0.05 % ID/g
- Thyroid uptake ([1]; 21 h): 0.08 ± 0.01 %ID
- Tumor-to-blood ratio (PSMA+ PC3 PIP) ([1]; 21 h): 18 ± 19
- Tumor-to-kidney ratio (PSMA+ PC3 PIP) ([1]; 21 h): 6.26 ± 4.04

SMILES: O=C(O)CC[C@H](NC(=O)N[C@@H](CCCCNC(=O)c1ccc([211At])cc1)C(=O)O)C(=O)O [[^211At]DCABzL, (((S)-1-carboxy-5-(4-[^211At]astinatobenzamido)pentyl)carbamoyl)-L-glutamic acid]
- Stomach activity level, range over time points ([2]; %ID/organ): 3.8 – 8.2%
- Thyroid radioactivity level, range over time points ([2]; %ID/organ): 0.5–1.3%
- Peak uptake in subcutaneous PC3 PSMA+ PIP xenografts [2]: > 30 % ID/g

SMILES: O=C(O)CC[C@H](NC(=O)N[C@@H](CCC(=O)NCCc1ccc([211At])cc1)C(=O)O)C(=O)O [[^211At]HS-549]
- Percent injected dose per gram: Blood ([1]; 1 h): 5.5 ± 0.8 % ID/g and 5.53 ± 0.84 % ID/g
- Percent injected dose per gram: Bone ([1]; 1 h): 1.49 ± 0.40 % ID/g
- Percent injected dose per gram: Brain ([1]; 1 h): 0.46 ± 0.09 % ID/g
- Percent injected dose per gram: Heart ([1]; 1 h): 4.34 ± 0.96 % ID/g
- Percent injected dose per gram: Kidneys ([1]; 1 h): 46.7 ± 8.2 % ID/g
- Percent injected dose per gram: Lg. Int. ([1]; 1 h): 1.16 ± 0.20 % ID/g
- Percent injected dose per gram: Liver ([1]; 1 h): 7.94 ± 2.15 % ID/g
- Percent injected dose per gram: Lungs ([1]; 1 h): 9.77 ± 1.75 % ID/g
- Percent injected dose per gram: Muscle ([1]; 1 h): 1.11 ± 0.29 % ID/g
- Percent injected dose per gram: PC-3 PIP ([1]; 1 h): 43.2 ± 9.8 % ID/g
- Percent injected dose per gram: PC-3 flu ([1]; 1 h): 3.48 ± 0.53 % ID/g
- Percent injected dose per gram: Sm. Int. ([1]; 1 h): 5.52 ± 1.57 % ID/g
- Percent injected dose per gram: Spleen ([1]; 1 h): 8.79 ± 2.09 % ID/g
- Percent injected dose per gram: Stomach ([1]; 1 h): 7.07 ± 2.24 % ID/g
- Percent injected dose per gram: Thyroid ([1]; 1 h): 3.24 ± 0.56 % ID/g
- Percent injected dose per gram: Blood ([1]; 2 h): 2.8 ± 0.4 % ID/g and 2.87 ± 0.40 % ID/g
- Percent injected dose per gram: Brain ([1]; 2 h): 0.39 ± 0.06 % ID/g
- Percent injected dose per gram: Heart ([1]; 2 h): 3.36 ± 0.59 % ID/g
- Percent injected dose per gram: Kidneys ([1]; 2 h): 40.4 ± 15.5 % ID/g
- Percent injected dose per gram: Lg. Int. ([1]; 2 h): 4.59 ± 0.81 % ID/g
- Percent injected dose per gram: Liver ([1]; 2 h): 4.65 ±1.28 % ID/g
- Percent injected dose per gram: Lungs ([1]; 2 h): 8.24 ± 2.25 % ID/g
- Percent injected dose per gram: Muscle ([1]; 2 h): 0.76 ± 0.18 % ID/g
- Percent injected dose per gram: PC-3 PIP ([1]; 2 h): 42.0 ± 7.16 % ID/g
- Percent injected dose per gram: PC-3 flu ([1]; 2 h): 2.82 ±0.60 % ID/g
- Percent injected dose per gram: Sm. Int. ([1]; 2 h): 3.81 ± 1.24 % ID/g
- Percent injected dose per gram: Spleen ([1]; 2 h): 6.13 ± 1.59 % ID/g
- Percent injected dose per gram: Stomach ([1]; 2 h): 14.3 ± 3.2 % ID/g
- Percent injected dose per gram: Thyroid ([1]; 2 h): 4.11 ± 2.00 % ID/g
- Percent injected dose per gram: Blood ([1]; 21 h): 0.92 ± 0.15 % ID/g
- Percent injected dose per gram: Bone ([1]; 21 h): 0.60 ± 0.17 % ID/g
- Percent injected dose per gram: Brain ([1]; 21 h): 0.17 ± 0.03 % ID/g
- Percent injected dose per gram: Kidneys ([1]; 21 h): 2.60 ± 0.77 % ID/g
- Percent injected dose per gram: Lg. Int. ([1]; 21 h): 0.93 ± 0.41 % ID/g
- Percent injected dose per gram: Liver ([1]; 21 h): 0.89 ± 0.13 % ID/g
- Percent injected dose per gram: Lungs ([1]; 21 h): 4.3 ± 0.7 % ID/g and 4.26 ± 0.72 % ID/g
- Percent injected dose per gram: Muscle ([1]; 21 h): 0.29 ± 0.09 % ID/g
- Percent injected dose per gram: PC-3 PIP ([1]; 21 h): 10.6 ± 9.91 % ID/g
- Percent injected dose per gram: Sm. Int. ([1]; 21 h): 1.28 ± 0.30 % ID/g
- Percent injected dose per gram: Spleen ([1]; 21 h): 2.31 ± 0.67 % ID/g
- Percent injected dose per gram: Stomach ([1]; 21 h): 12.6 ± 6.20 % ID/g
- Percent injected dose per gram: Thyroid ([1]; 21 h): 3.78 ± 0.63 % ID/g
- Stomach activity level, range over time points ([1]; %ID/organ): 3.2 −8.7 %ID
- Thyroid radioactivity level, range over time points ([1]; %ID/organ, all time points): 0.8–0.9 %ID

SMILES: O=C([O-])CN1CCN(CC(=O)[O-])CCN(CC(=O)NCC2CCC(C(=O)N[C@@H](Cc3ccc4ccccc4c3)C(=O)NCCCC[C@H](NC(=O)N[C@@H](CCC(=O)O)C(=O)O)C(=O)O)CC2)CCN(CC(=O)[O-])CC1.[177Lu+3] (some centres unmarked) [^177Lu-labeled PSMA-617]
- Patients with reductions in tumor volume [3]: about 40%
